RORa activator: activators of human nuclear receptor RORA | P35398 | activation, % at 10 µM | 65,000 compounds, 1.5% hits | CHO-K1 Gal4-RORA LBD luciferase reporter, luminescence; percent increase over mock-subtracted basal signal;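 active = activation above the mean of all tested compounds plus 3 SD, cut at about 49% in these data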;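 note: 0% = DMSO-treated RORA cells and 100% = added signal equal to DMSO minus mock-transfected cells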
ERa coact pot: enhances coactivator binding to human estrogen receptor alpha | coactivator binding (% of control), % at 25.6 µM | AID 639 | 86,000 compounds, 1.3% hits | TR-FRET ERalpha-LBD/SRC-Cy5 coactivator binding, 2 h; 100 = basal binding, no effect; in the data active = activity above about 200%;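 note: binding measured in presence of low estradiol as agonist stimulus; 0% = peptide alone without receptor and 100% = receptor with peptide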
ERb coact inh: ER-beta (human) coactivator binding inhibition. TR-FRET ER-beta LBD / SRC1-Cy5 peptide binding; receptor agonist-loaded with 1 µM estradiol. inhibition, % at 25.6 µM. 86,000 compounds, 1.3% hits. AID 633;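 active = compounds whose percent inhibition of the receptor-coactivator binding signal exceeds about 50% in the single-dose screen, limit read from the data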;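 note: 0% = receptor plus peptide wells without compound and 100% = peptide-only wells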
SF-1 act: activators of human nuclear receptor SF-1; 65,000 compounds, 1.9% hits; activation, % at 10 µM; CHO-K1 Gal4-SF-1 LBD luciferase reporter; % increase over DMSO SF-1-specific signal; Q13285;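 active = activation above the mean activation of all tested compounds plus 3 SD, cut at about 50% in these data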
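Assay system: CHO-K1 cells co-transfected with Gal4 DBD–human SF-1 LBD, 5xGal4 luciferase reporter; doses: 10 µM only; incubation: 20 h compound exposure at 37 °C after 1 h cell settling; signal: luciferase light emission; evaluation: percent activation versus DMSO; repeats: one test per compound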
BAP1 inh: human BAP1 deubiquitinase inhibition | Q92560 | recombinant BAP1, Ub-AMC hydrolysis fluorescence kinetic; active compounds read low | calls only at 20 µM | 72,000 compounds, 0.48% hits;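 active = activity remaining at or below 50% of control, provided the compound also passes the data quality filters; inactive = the rest, including low values that fail the filters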;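 note: 100% = DMSO wells rate and 0% = substrate alone blank rate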
ERa SRC1 inh: blocks coactivator binding to human estrogen receptor alpha; P03372; 86,000 compounds, 1.7% hits; inhibition, % at 25.6 µM; TR-FRET ER-alpha LBD / SRC-1 peptide, estradiol-bound; AID 629; in the data active = inhibition above about 50%;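 note: 0% = receptor plus peptide control and 100% = peptide only without receptor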
Active calls of the source: *; i = inactive; x = no result given; + = active, no number; [ ] = another dose, or the depositor's remark. An excerpt weighted towards active compounds, which were near 5.1% of everything screened.

SMILES	RORa activator	ERa coact pot	ERb coact inh	SF-1 act	BAP1 inh	ERa SRC1 inh
CCOC(=O)c1csc(NC(=O)c2ccc(OC)c(OC)c2)n1	16	279*[fluorescence artefact?]	-3	-6	i	-24
Cc1cc(OCC(=O)Nc2ccc3oc(-c4ccncc4)nc3c2)ccc1Cl	10	204*[fluorescence artefact?]	36	26	i	47
N#Cc1c(N)sc(=S)c2c1CCCCC2	5	51	57*[fluorescence artefact?]	7	i	36
COc1ccc(-n2c(SCC(=O)NC3CCCCC3)nc3ccsc3c2=O)cc1	x	214*[fluorescence artefact?]	41	x	x	19
c1ccc(N2CCN(c3ccccc3)C2c2cccs2)cc1	58*	123	1	24	i	6
CC(C)Oc1ccc(C(=O)Nc2ccc(N(C)C)cc2)cc1	2	83	37	21	i	13
CCOc1c(C(N)=O)c(-c2ccccc2)c2c(=O)[nH]c3ccccc3n12	12	54	61*	-30	x	82*[fluorescence artefact?]
c1ccc(Cn2nnc3c(NCc4ccc5c(c4)OCO5)nc(C4CC4)nc32)cc1	-10	56	43	-18	i	79*[fluorescence artefact?]
COc1ccccc1CN(Cc1cc2cc3c(cc2[nH]c1=O)OCCO3)Cc1nnnn1Cc1ccco1	x	76	9	x	x	-2
Cc1cc(Cl)cc(C)c1OCCCCN1CCOCC1	-15	115	1	-4	i	67*
COc1cc2c(cc1OC)-c1cc(NCc3ccccn3)nc(=O)n1CC2	-5	513*[fluorescence artefact?]	48	-6	i	-10
O=C(CSc1n[nH]c(-c2ccc(S(=O)(=O)N3CCCCC3)cc2)n1)Nc1nccs1	-6	136	21	-9	i	50*
Cc1ccc(CNc2ccc3c(c2)ncn3C)cc1	63*	108	-2	57*	i	1
COc1ccccc1-c1nnc2sc(-c3cnccn3)nn12	-6	59	65*	8	i	52*[fluorescence artefact?]
CC1=CC(C)(C)N(C(=O)Nc2cccc(Cl)c2)c2cc(C)c(C)cc21	x	x	x	x	i	x
Cc1ccc(CSc2nnc(-c3ccccn3)n2C)cc1	46	120	-4	20	i	6
N#Cc1c(/N=C/c2ccco2)sc2c1CCC2	-13	104	5	29	i	-4
CCN1CCN(Cc2ccc(NC(=O)Nc3ccccc3)cc2)CC1	16	x	x	42	i	x
COc1ccc(CNC(=O)c2nn3c(c2Cl)NC(c2cccs2)CC3C(F)(F)F)cc1 (configuration not stated)	x	x	x	x	i	x
O=C1c2cccnc2C(=O)N1c1cccc(-c2nc3ccccc3o2)c1	23	59	33	14	i	53*[fluorescence artefact?]
CC(C)(C)c1cc(NC(=O)c2cccnc2)no1	37	110	20	75*	i	22
N#Cc1ccsc1NC(=O)COC(=O)CCCSc1nc2ccccc2s1	-30	99	7	-6	x	10
O=C(CN1C(=O)NC(Cc2ccccc2)C1=O)Nc1ccc(F)cc1 (configuration not stated)	-19	103	-9	0	i	-1
Cc1cc(NC(=O)CSc2ccc(-c3nc4cc(C)c(C)cc4[nH]3)cn2)no1	-2	243*[fluorescence artefact?]	15	12	x	29
Cc1cc(Cl)c(S(=O)(=O)Nc2ccc3c(c2)OCO3)cc1OCC(N)=O	13	86	51*	8	i	50*
CC(C)(C)n1ncc2c(=O)n(CC(=O)NC3CCCCC3)cnc21	24	102	4	68*	i	-7
Cc1ccc(NC(=O)COc2ccc([N+](=O)[O-])cc2)c(Br)c1	x	x	x	x	i	x
COc1cccc(C=Nc2cccc(NC(=O)c3ccc(F)cc3)c2)c1O	x	x	x	x	i	x
Cc1ccc(N=Cc2c(O)n(-c3ccc4c(c3)OCO4)c(=O)c3ccccc23)cc1	x	31	34	x	x	69*

Screens (PubChem BioAssay)
